Results published in ChEMBL document CHEMBL1134502, “Aromatic quinolinecarboxamides as selective, orally active antibody production inhibitors for prevention of acute xenograft rejection” (J Med Chem, 2001).

Key:
[1] = test system: Jurkat; experiment: In vitro inhibition of Jurkat cell proliferation.; assay type: functional, cell-based; details: Homo sapiens
Summary of the method: (§1)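 Murine B-cells stimulated with TNP-LPS (T-cell-independent type 1) were read for antibody production, the mouse MLR for T-cell activity, and Jurkat proliferation for cytotoxicity. Values are IC50 ± SE in µM, the mean of at least four independent determinations.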

[2] = species: Mus musculus; experiment: In vitro T-cell immunosuppressive activity in the mouse mixed lymphocyte reaction (MLR); assay type: functional; summary of the method: as §1
[3] = test system: Mus musculus; experiment: In vivo inhibition of TNP-specific immunoglobulin G production at 10 mg/kg/day oral administration.; assay type: functional
Summary of the method: (§2)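 OF1 mice were immunized iv with TNP-LPS and dosed on day 0 plus the three following days (four doses). The sc vehicle was polyethoxylated castor oil/EtOH; the po vehicle was Labrafil/EtOH/corn oil. Mice were bled on day 6, and serum DNP-specific IgM or IgG was titred by ELISA on DNP-BSA plates at a defined OD405.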

[4] = test system: Mus musculus; experiment: In vivo inhibition of TNP-specific immunoglobulin G production at 3 mg/kg/day subcutaneous administration.; assay type: functional; details: sc; summary of the method: as §2
[5] = test system: Mus musculus; experiment: In vivo inhibition of TNP-specific immunoglobulin G production at 30 mg/kg/day subcutaneous administration.; assay type: functional; details: sc; summary of the method: as §2
[6] = test system: Mus musculus; experiment: In vivo inhibition of TNP-specific immunoglobulin G production at 50 mg/kg/day subcutaneous administration.; assay type: functional; details: sc; summary of the method: as §2
[7] = test system: Mus musculus; experiment: In vivo inhibition of TNP-specific immunoglobulin M production at 10 mg/kg/day, po; assay type: functional; summary of the method: as §2
[8] = test system: Mus musculus; experiment: In vivo inhibition of TNP-specific immunoglobulin M production at 3 mg/kg/day, sc; assay type: functional; details: route subcutaneous; summary of the method: as §2
[9] = test system: Mus musculus; experiment: In vivo inhibition of TNP-specific immunoglobulin M production at 30 mg/kg/day, sc; assay type: functional; details: route subcutaneous; summary of the method: as §2
[10] = test system: Mus musculus; experiment: In vivo inhibition of TNP-specific immunoglobulin M production at 50 mg/kg/day, sc; assay type: functional; details: route subcutaneous; summary of the method: as §2
[11] = test system: Mus musculus; experiment: Survival period of mice in days after xenotransplantation and for a dose of 3 mg/kg (Histology = antibody-mediated rejection).; assay type: functional
[12] = test system: Mus musculus; experiment: Survival period of mice in days after xenotransplantation and for a dose of 30 mg/kg (Histology = antibody-mediated rejection, Chronic rejection).; assay type: functional
[13] = test system: Mus musculus; experiment: Survival period of mice in days after xenotransplantation and for a dose of 50 mg/kg (Histology = no antibody-mediated rejection).; assay type: functional
[14] = In vitro inhibition of Ab formation from trinitrophenyl-lipopolysaccharide (TNP-LPS) B-cells.; assay type: functional; details: Mus musculus; summary of the method: as §1

| SMILES | IC50 [1] | IC50 [2] | inhibition in vivo at 10 mg/kg/day [3] | inhibition in vivo at 3 mg/kg/day [4] | inhibition in vivo at 30 mg/kg/day [5] | inhibition in vivo at 50 mg/kg/day [6] | inhibition in vivo at 10 mg/kg/day [7] | inhibition in vivo at 3 mg/kg/day [8] | inhibition in vivo at 30 mg/kg/day [9] | inhibition in vivo at 50 mg/kg/day [10] | Survival [11] | Survival [12] | Survival [13] | IC50 [14] |
| --- | --- | --- | --- | --- | --- | --- | --- | --- | --- | --- | --- | --- | --- | --- |
| C/C=C/C[C@@H](C)[C@@H](O)[C@H]1C(=O)N[C@@H](CC)C(=O)N(C)CC(=O)N(C)[C@@H](CC(C)C)C(=O)N[C@@H](C(C)C)C(=O)N(C)[C@@H](CC(C)C)C(=O)N[C@@H](C)C(=O)N[C@H](C)C(=O)N(C)[C@@H](CC(C)C)C(=O)N(C)[C@@H](CC(C)C)C(=O)N(C)[C@@H](C(C)C)C(=O)N1C [CYCLOSPORINE] | > 10 µM |  |  |  |  |  |  |  |  |  |  |  |  |  |
| Cc1oncc1C(=O)Nc1ccc(C(F)(F)F)cc1 [LEFLUNOMIDE] | 34.6 µM | 11.4 µM | < 0% | < 0% | 39% | 85% | 5% | < 0% | 37% | 71% | 7 days | >7 days | >28 days | 5.1 µM |
